# Where two headings read alike, the source gives them in different places.
# Tests used:
# [1] = Singlet oxygen quantum yield by direct 1O2 phosphorescence, relative to [Ru; type: physicochemical; conditions: MeCN
# [2] = test system: human melanoma SKMEL28 cells; test: Cytotoxicity and photocytotoxicity, resazurin, 384-well, UTA; type: cell-based; conditions: visible vs. 733 nm
# [3] = test system: SKMEL28 cells; test: Photocytotoxicity at high fluence and irradiance, Modulight ML8500; type: cell-based, human
# Summary of the method: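 SKMEL28 photocytotoxicity was tested with a well-by-well illumination system that sets wavelength, fluence and irradiance separately for each well, allowing higher fluences and irradiances than whole-plate sources. Light-only control wells were included.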
# [4] = test system: female C57BL/6J mice; test: Maximum tolerated dose, dose escalation, intraperitoneal injection; type: in vivo, mouse
# Summary of the method: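 A dose-escalation safety study in mice used intraperitoneal injection at doses up to 100 mg kg−1. MTD was assigned from the appearance of observable toxicity.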
# [5] = test system: B16F10 tumor; type: in vivo, C57BL/6NCrl mice; conditions: for protection from tumor growth (tumor-free mice): challenged with live B16F10 cells
# Summary of the method: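 B16F10 cells were treated in vitro with test compound (1.40 μM) plus light. Cells collected 4 h and 12 h post-treatment were pooled and injected SC into the left flank of female and male C57BL/6NCrl mice, with PBS as control. After 7 days, untreated B16F10 cells were injected into the right flank. Tumor growth and tumor-free survival were followed, and hazard ratios derived.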
# [6] = test system: A375, B16F10 and SKMEL28 melanoma cell lines; test: Dark and light cytotoxicity stated for all three melanoma cell lines; type: cell-based; conditions: read-out: dark EC50 values, toward all three melanoma cell lines
# Summary of the method: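 Log-phase A375, B16F10 and SKMEL28 melanoma cells were seeded and dosed with test compound (1 nM to 300 μM) in the dark. They were incubated 48 h, and viability was read by resazurin assay. EC50 is the concentration that reduces relative viability by 50%, taken from dose–response curves and reported as Log(EC50 ± SEM).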
# [7] = Observations on stability and behaviour in solution; type: physicochemical; conditions: 37 °C, extended periods of time, absence of a light trigger
Substance,ΦΔ (singlet oxygen quantum yield) ([1]; λex 630 nm),ΦΔ (singlet oxygen quantum yield) ([1]; λex 753 nm),difference between the visible and NIR EC50 values [2] [fold],"EC50 ([3]; 753 nm (200 J cm−2, 300 mW cm−2)) [µM]",photocytotoxicity with 976 nm ([3]; 976 nm regardless of the fluence (data not shown)),"reduction of cell viability ([3]; all light treatments except 810 nm, down to 2.5 μM) [%]",maximum tolerated dose (MTD) [4] [mg/kg],protection from tumor growth (tumor-free mice) ([5]; female C57BL/6 mice vaccinated with 2-PDT treated B16F10 cells) [%],"hazard ratios ([5]; female and male mice, vaccinated vs. unvaccinated)",protection from tumor growth (tumor-free mice) ([5]; male C57BL/6 mice vaccinated with 2-PDT treated B16F10 cells) [%],EC50 [6] [µM],stability to ligand dissociation [7],ΦΔ (singlet oxygen quantum yield) ([1]; λex 455 nm (excitation maximum))
[Ru(tpbn)(dppn)(4-pic)]Cl2 [Compound 2],0.93,0.86,5,2.02,ineffective,≥ 60,50,80,≤ 0.2,55,≥ 46.3,completely stable,
[Ru(tpbn)(phen)(4-pic)]Cl2 [Compound 8],0.10,0.10,,,,,,,,,≥ 46.3,,0.17
